sPLA2-III inh: Blocks human group III sPLA2 activity; Q9NZ20; 370,000 compounds, 0.56% hits; QFRET BODIPY PC-A2 liposome hydrolysis, fluorescence; inhibition, % at 12.2 µM; AID 743126;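 active means inhibition above mean plus 3 SD of compounds lying within the high and low control bounds, cut at about 19% in these data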;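 further: 0% = median of test compound wells and 100% = no enzyme DMSO wells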
Target sequence (Q9NZ20 whole entry, looked up): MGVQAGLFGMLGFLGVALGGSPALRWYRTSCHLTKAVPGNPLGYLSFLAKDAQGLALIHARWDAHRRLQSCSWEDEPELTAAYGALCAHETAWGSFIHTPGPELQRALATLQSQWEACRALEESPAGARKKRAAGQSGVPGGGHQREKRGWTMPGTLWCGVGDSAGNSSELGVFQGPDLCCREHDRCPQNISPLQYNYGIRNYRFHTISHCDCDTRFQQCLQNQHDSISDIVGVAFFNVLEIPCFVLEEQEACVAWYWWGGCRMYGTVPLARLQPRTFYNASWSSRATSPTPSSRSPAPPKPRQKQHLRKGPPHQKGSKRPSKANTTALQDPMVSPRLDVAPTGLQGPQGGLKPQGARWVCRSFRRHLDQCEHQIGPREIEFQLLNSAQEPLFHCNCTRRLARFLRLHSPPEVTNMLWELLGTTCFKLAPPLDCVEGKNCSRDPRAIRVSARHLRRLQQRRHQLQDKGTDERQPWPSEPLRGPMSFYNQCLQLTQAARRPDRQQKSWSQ
MsrA inhibitor: inhibitors of bovine MsrA. purified bovine MsrA, absorbance read-out. inhibition, % at 15.5 µM. 360,000 compounds, 0.75% hits. AID 651718;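 further: 0% = vehicle wells with enzyme and 100% = reference inhibitor wells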
ARFGAP1 inhibitor: inhibitors of rat ARFGAP1. Q62848. Arfgap1-stimulated ARF1 GTP hydrolysis, GDP FP detection. inhibition, % at 16.5 µM. 360,000 compounds, 0.26% hits;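 active means inhibition above a per-plate limit, mean inhibition of low control wells plus 3 SD, cut at about 25% in these data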;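 further: 0% = DMSO wells with enzyme and 100% = wells lacking Arfgap1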
Target sequence (Q62848 1-136 limits assumed): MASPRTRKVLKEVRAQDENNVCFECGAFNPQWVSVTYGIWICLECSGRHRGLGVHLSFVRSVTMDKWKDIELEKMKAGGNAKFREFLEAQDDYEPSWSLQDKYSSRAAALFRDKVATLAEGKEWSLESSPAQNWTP
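Material – truncated rat Arfgap1 GAP domain · Buffer or medium – HEPES-based buffer, pH 7.5 · Reagent – human ARF1(Δ1-17)-GTP substrate · Dosing – 16.5 µM single point, 1.26% DMSO · Schedule – GTP hydrolysis reaction 2 h at 25 °C · Technique – GDP detection by fluorescence polarization · Benchmarks – No-Arfgap1 wells (100%) versus DMSO full-reaction wells (0%) · Repeats – single replicate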
ASAP1 GAP inh: blocks human ASAP1-stimulated Arf1 GTP hydrolysis; GDP FP detection; inhibition, % at 16.5 µM; 360,000 compounds, 0.19% hits; AID 624377; in the data active means inhibition above about 25%;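 further: 0% = vehicle with enzyme and substrate and 100% = no enzyme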
bovine MsrA act: activators of bovine methionine sulfoxide reductase A. purified bovine MsrA, absorbance read-out. 360,000 compounds, 0.3% hits. activation, % at 10.6 µM; in the data active means activation above about 7.5%;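 further: 0% = vehicle and 100% = reference activator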
NR1D1 modulator: modulators of human Rev-erb alpha DNA binding | P20393 | Rev-erbα–FITC-DNA binding, fluorescence polarization, 90 min | activity, % at 10 µM | 370,000 compounds, 0.79% hits;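 active means activity above about 14%, limit read from the data; passing the limit was not always enough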;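 further: 0% = DMSO wells with 35 nM protein and 100% = DMSO wells with 750 nM protein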
MsrA conf: confirmation of bovine MsrA inhibitors | shares compounds with MsrA inhibitor | purified bovine MsrA, absorbance read-out | inhibition, % at 15.5 µM | 2,300 compounds, 41% hits | AID 651822;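 further: coupled to thioredoxin reductase with NADPH and selenocystamine and DMSO as substrate; 0% = vehicle only and 100% = full effect of reference inhibitor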
* hit, by the source's call; nt = not tested or not shown. This is a sample that favours compounds with a hit; in the whole collection about 2.7% have one here. Unless noted, no stated cut-off is given here; in the data, active means inhibition above about 4.5%; inactive means the rest.

SMILES	sPLA2-III inh	MsrA inhibitor	ARFGAP1 inhibitor	ASAP1 GAP inh	bovine MsrA act	NR1D1 modulator	MsrA conf
Cc1ccc2c(c1)N(CCCC(=O)NCc1c(F)cccc1F)C(=O)CO2	11	nt	nt	nt	nt	-1	nt
CCN(/N=C/c1cccs1)c1cc(=O)n(C)c(=O)[nH]1	-3	7.2*	-3	-11	-4	9	6.7*
Cc1c(O)ccc(C(=O)CN2C(=O)c3ccccc3C2=O)c1O	-7	5.7*	0	3	-4	nt	4
CC(C)(C)C(=O)Nc1ccc(F)cc1[N+](=O)[O-]	4	6.3*	2	2	-3	-10	7.5*
CC1=C/C(=C(/c2ccc(O)c(C)c2)c2ccccc2S(=O)(=O)O)C=CC1=O	-5	1	3	15	-2	-4	nt
Cc1onc(-c2ccccc2)c1C(=O)Nc1nnc(-c2ccncc2)s1	-4	5.0*	-6	-8	-19	-3	4.9*
O=S(=O)(c1ccc(CN2CCOCCOCCN(Cc3ccc(S(=O)(=O)C(F)(F)F)cc3)CCOCC2)cc1)C(F)(F)F	-5	nt	nt	nt	nt	-1	nt
COc1ccc2nc(N/C(N)=N/C(=S)Nc3cccc(C)c3)nc(C)c2c1	-3	0	-6	4	-7	4	nt
O=C(/C=C/c1ccco1)NC(=S)Nc1ccccc1	10	4	1	7	-4	0	nt
CC(C)CCNc1nc(N)c([N+](=O)[O-])c(NCCO)n1	9	4.9*	0	0	-11	9	5.1*
COC(=O)c1cc2c(c3c4cc(F)ccc4n(S(=O)(=O)c4cccc(C)c4)c13)C(=O)N(Cc1ccc(C(F)(F)F)cc1)C2	11	1	8	-3	nt	0	nt
Cc1nn(C)c(C)c1/C=C/C(=O)c1ccc(Cl)cc1Cl	-5	6.4*	1	4	-7	7	3
O=C(N/N=C/c1cccc(O)c1)c1cc(-c2ccccc2)nc2ccccc12	-30	1	10	18	-3	5	nt
O=C(CCS(=O)(=O)c1ccccc1)Nc1cc(Cl)ccc1F	-3	nt	nt	nt	nt	2	nt
COc1ccc2cc(-c3[nH]ncc3CN3CCCC3c3nonc3C)ccc2c1 (stereo not drawn)	-6	33*	12	-5	-6	-3	26*
Cc1ccc(Nc2n[nH]c(C)c2[N+](=O)[O-])c(C)c1	-7	10*	11	0	0	6	9.1*
COc1ccc(OCC(C)CN2CCC(C(O)(c3ccccc3)c3ccccc3)CC2)cc1 (stereo not drawn)	0	nt	nt	nt	nt	1	nt
COc1ccc(CNC(=O)O[C@H]2CC[C@@]34CCCN3C(=O)CCC[C@H]4C2)cc1	1	nt	nt	nt	nt	-4	nt
O=C(OC12CCCN(C1)/C(=C/c1cccc(Cl)c1)C2)c1ccccc1 (stereo not drawn)	-8	nt	nt	nt	nt	-1	nt
CN(C)/C=N/c1nc2nccc(-c3cccs3)n2n1	15	7.1*	7	-4	-7	-4	6.1*
O=C(Nc1nc2ccccc2n1CCOc1ccccc1)c1ccco1	-6	1	3	-6	-12	1	nt
Cc1ccc(NC(=O)[C@@H]2CC(=O)O[C@@H]2c2ccccc2)cc1C	0	nt	nt	nt	nt	-7	nt
C[C@H](O)[C@@H]1C(=O)N2CCc3c([nH]c4ccccc34)[C@@H]2C[C@@H]1N(C)C(=O)c1cc(Cl)cc(Cl)c1	-21	-1	3	14	1	7	nt
CCN1CCCCC(NC(=O)c2cc(OC)c(OC)c(OC)c2)C1=O (stereo not drawn)	11	nt	nt	nt	nt	0	nt
O=C(NCCCN1CCOCC1)c1cc2c(=O)[nH]c3ccccc3c2s1	1	5.3*	1	0	-3	6	4
SMILES	sPLA2-III inh	MsrA inhibitor	ARFGAP1 inhibitor	ASAP1 GAP inh	bovine MsrA act	NR1D1 modulator	MsrA conf
O=C(NCc1ccccc1)/C(=C/c1ccccc1)NC(=O)c1ccco1	2	-1	8	-3	-6	1	nt
C=C(C)CNC(=S)N/N=C/c1ccc(N2CCOCC2)cc1	5	6.1*	-1	20	-6	-1	5.1*
COc1ccc(C(F)(F)F)cc1NC(=O)C(OC(=O)CNC(=O)c1ccccc1)c1ccccc1 (stereo not drawn)	-5	nt	nt	nt	nt	-3	nt
COCCn1c(SCC(=O)Nc2cc(C)on2)nc2c(c1=O)SC(C)C2 (stereo not drawn)	4	2	-11	-11	-6	-1	nt
COCCn1c(SCC(N)=O)nc2c(c1=O)SC(C)C2 (stereo not drawn)	5	4.7*	7	-4	-2	-2	2
COc1ccc(/C=C(/NC(=O)c2ccc(Br)o2)C(=O)Nc2cccc(C(=O)O)c2)cc1	13	5.7*	5	-6	-6	-10	4
O=C(COc1ccccc1F)c1ccc(O)cc1O	-3	7.6*	-12	-4	-6	4	4
O=C(c1cc2cc(F)ccc2[nH]1)N1CCc2ccccc21	9	1	11	7	-2	12	nt
C[C@H](O)[C@@H]1CN2CCc3ccc(N4CCOCC4)cc3[C@@H]2C[C@@H]1N(C)C(=O)c1cccc(Cl)c1	1	nt	nt	nt	nt	-4	nt
C=CCn1c(NC(=O)c2ccco2)nc2ccccc21	5	4.8*	-3	-3	-4	2	2
CCOC(=O)C(=CNc1cccc(N)n1)C(=O)OCC	-1	6.5*	8	6	-4	6	4.8*
CCOC(=O)N1C(=O)C[C@](Sc2ccc(OC)cc2)(C(=O)N2CCOCC2)[C@H]1c1ccc(OC)cc1	0	nt	nt	nt	nt	-1	nt
CCOC(=O)c1cc(C(=O)OCC)c(=O)[nH]c1N1CCCCC1	4	7.5*	7	1	-5	4	3
Cc1csc(NC(=O)c2ccc(COc3ccccc3F)o2)n1	-10	nt	nt	nt	nt	4	nt
CCOc1ccc2c(c1)nc(SCC(=O)c1cccs1)n2C	-21	0	0	7	-2	0	nt
O=C(CN1CCN(Cc2ccccc2)CC1)Nc1cccc(Cl)c1	-4	1	10	-1	-2	-3	nt
O=C(N/N=C/c1ccc(O)cc1)c1cncc(Br)c1	-7	2	-1	1	-7	-3	nt
COc1ccc2sc(N(CCCN(C)C)C(=O)c3ccc(S(=O)(=O)N4CCc5ccccc5C4)cc3)nc2c1	-20	-1	-13	4	-10	-4	nt
CN(C)/C=C1/NC(=S)NC1=O	3	5.5*	9	1	-3	-2	6.7*
COc1cc(C(=O)NCC(=O)N/N=C/c2ccc(-c3cccc([N+](=O)[O-])c3)o2)cc(OC)c1OC	1	5.3*	10	10	-2	4	3
COc1ccc(C(=O)N/C(=C\c2cn(C)c3ccccc23)C(=O)N2CCOCC2)cc1OC	-2	4.8*	-8	-3	-4	5	2
COc1cc(/C=N/Nc2nc3ccccc3[nH]2)cc(OC)c1O	5	5.1*	5	19	-7	10	4.7*

Screens as filed in PubChem.
